Screening data: PubChem BioAssay, Sanford-Burnham Center for Chemical Genomics
FLuc act counter: firefly luciferase counter-screen for stimulation assays. P08659. ATPlite luciferase biochemical, luminescence, 10 min; 0 = ATP-free wells, 1 = DMSO control. activation factor at 10 µM. 200,000 tested, under 10 active. AID 1027;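 active = luciferase activation factor, scaled between plate controls, of at least 2 with compound at 10 µM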
Target sequence (P08659 whole entry, looked up): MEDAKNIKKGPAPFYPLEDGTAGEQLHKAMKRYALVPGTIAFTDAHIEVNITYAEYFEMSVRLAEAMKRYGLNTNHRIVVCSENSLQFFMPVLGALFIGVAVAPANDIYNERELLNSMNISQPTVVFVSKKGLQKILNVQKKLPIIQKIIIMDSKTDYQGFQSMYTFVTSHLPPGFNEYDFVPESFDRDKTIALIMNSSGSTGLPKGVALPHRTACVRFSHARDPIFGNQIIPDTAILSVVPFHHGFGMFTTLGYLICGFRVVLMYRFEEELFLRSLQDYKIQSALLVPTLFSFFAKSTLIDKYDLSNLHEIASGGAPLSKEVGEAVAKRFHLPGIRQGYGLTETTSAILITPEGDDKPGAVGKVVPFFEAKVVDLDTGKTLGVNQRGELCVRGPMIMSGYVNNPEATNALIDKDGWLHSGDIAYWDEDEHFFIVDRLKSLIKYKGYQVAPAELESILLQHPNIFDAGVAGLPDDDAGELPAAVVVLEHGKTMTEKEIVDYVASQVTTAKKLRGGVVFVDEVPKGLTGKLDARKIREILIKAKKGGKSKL
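Assay system: Luciferase/luciferin reagent mix; Medium: PBS as buffer for the ATP substrate; Dosing: test compounds dosed from 2 mM stocks in 100% DMSO; Times: 10 min, room temperature; Signal: luminescence from luciferase reaction; Read-out: luciferase activation; Controls: No-ATP low control, compound-free enzyme-plus-ATP high control.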
TRAIL sens C8: caspase-8 TRAIL sensitization; NB7+C8 cells + TRAIL, ATPlite viability luminescence; inhibition (viability loss, TRAIL sensitization), % at 10 µM; 360,000 tested, 1% active;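 active = compounds causing at least 50% loss of cell viability in the single-dose screen, relative to plate controls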
PPC-1+TRAIL kill: PPC-1 cancer cell killing with TRAIL present; PPC-1 cells + TRAIL, ATPLite viability luminescence; cell killing (% activity), % at 4 µM or 5 µM; 220,000 tested, 0.41% active; AID 1443;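 active = cell killing above 50% in the first pass at 4 µM, then a duplicate retest at 5 µM averaging 50% or more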
FLuc inhib CS: counter-screen for luciferase assay inhibitors: firefly luciferase inhibition; P08659; ATPLite firefly luciferase biochemical luminescence, 10 min; inhibition, % at 10 µM; 200,000 tested, 1.5% active; AID 1006;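 active = inhibition above about 50% when tested at 10 µM, limit read from the data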
PPC-1 tox: PPC-1 cell cytotoxicity; shares compounds with PPC-1+TRAIL kill; PPC-1 viability, ATPlite luminescence, overnight; cytotoxicity, % at 5 µM; 1,200 tested, 50% active; AID 1447;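 active = reconfirmed compounds whose average cytotoxicity reaches 50% or more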
Large screens that a line does not name were inactive (follow-up assays come after a bar, where shown). In the library only some 1.5% were active in any assay of this set; here they are far more common.

CCOc1ccccc1/C=C(/NC(=O)c1ccccc1)C(=O)NC(C)c1ccccc1 (configuration not stated)	none
CCc1ccc(C(=O)COC(=O)c2nn(C)c(=O)c3ccccc23)cc1	none
N#CCCn1cc(C=O)c(-c2cccs2)n1	none
CCc1nc2ccc(C(=O)NCCCn3ccnc3)cn2c1N(C)CCC(C)C	none (no result: FLuc act counter, PPC-1+TRAIL kill, FLuc inhib CS)
O=C(CSCc1ccccc1)NNc1c(F)c(F)cc(F)c1F	none (no result: FLuc act counter, PPC-1+TRAIL kill, FLuc inhib CS)
CC(C)(C)C(=O)Nc1ccc(-c2cn3ccsc3n2)cc1	TRAIL sens C8 90, PPC-1+TRAIL kill 91, FLuc inhib CS 96 | PPC-1 tox 90
O=C(/C=C\Nc1ccc2c(c1)OCO2)c1ccccn1	TRAIL sens C8 86.8, PPC-1+TRAIL kill 91.5, FLuc inhib CS 95.2 | PPC-1 tox 92.3
Cn1c(CNC(=O)Cc2ccc3c(c2)OCO3)nnc1SCc1ccccc1	none | PPC-1 tox inactive
C=C1C(=O)O[C@@H]2C[C@@H](C)[C@@H]3C=CC(=O)[C@@]3(C)[C@@H](OC(C)=O)[C@H]12	PPC-1+TRAIL kill 62.5 (no result: FLuc act counter, TRAIL sens C8, FLuc inhib CS) | PPC-1 tox 51.7
Cc1ccc(N/C=C/C(=O)c2cccs2)cc1	TRAIL sens C8 88.0, PPC-1+TRAIL kill 85.8, FLuc inhib CS 96.9 | PPC-1 tox 84.9
Cc1cc(C(=O)COC(=O)c2nn(C)c(=O)c3ccccc23)c(C)n1C	none (no result: FLuc act counter, PPC-1+TRAIL kill, FLuc inhib CS)
Cc1cccc(C(=O)n2c(=S)nc3ccccn32)c1	TRAIL sens C8 74, PPC-1+TRAIL kill 70, FLuc inhib CS 91 | PPC-1 tox 70
COc1ccc(CCNC(=O)CN2C(=O)NC(C)(c3ccc([N+](=O)[O-])cc3)C2=O)cc1 (configuration not stated)	none
Cc1ccc(/C=N/NC(=O)c2cc3c(ccc4ccccc43)o2)o1	none (no result: FLuc act counter, PPC-1+TRAIL kill, FLuc inhib CS)
O=C(CSc1ncn[nH]1)Nc1nc(-c2ccccc2)cs1	none | PPC-1 tox inactive
CCCCn1c(N)c(N(CCOC)C(=O)CN2C(=O)C3CCCCC3C2=O)c(=O)[nH]c1=O (configuration not stated)	none (no result: FLuc act counter, PPC-1+TRAIL kill, FLuc inhib CS)
O=C(NCCCn1ccnc1)/C(=C\c1ccc(Br)cc1)NC(=O)c1ccccc1F	none (no result: FLuc act counter, PPC-1+TRAIL kill, FLuc inhib CS)
O=C(CSc1nnc(-c2ccncc2)o1)Nc1cc(F)ccc1F	none (no result: FLuc act counter, PPC-1+TRAIL kill, FLuc inhib CS)
CC(=O)C1=C(C)NC(SCC(N)=O)=C(C#N)C1c1cccs1 (configuration not stated)	none | PPC-1 tox inactive
O=C(O)CCC(=O)Nc1ccc(F)cc1	none | PPC-1 tox inactive
COc1ccccc1C(=O)Nc1cccc2nc(C)ccc12	none (no result: FLuc act counter, PPC-1+TRAIL kill, FLuc inhib CS)
CC(=C/c1ccccc1)/C=N/NC(=O)c1ccccn1	TRAIL sens C8 85, PPC-1+TRAIL kill 82 (no result: FLuc act counter, FLuc inhib CS) | PPC-1 tox 81
Cc1ccc(C(=O)/C=C\C(=O)c2ccc(C)cc2)cc1	none
CC1(C)CC(=O)C2=C(C1)OC(N)=C(C#N)C2c1ccccc1OC(=O)N1CCOCC1 (configuration not stated)	none | PPC-1 tox inactive
NC(=O)c1sc2nc(-c3ccccc3)ccc2c1N	none (no result: FLuc act counter, PPC-1+TRAIL kill, FLuc inhib CS)
COc1ccc(-c2n(CC(=O)OC3CC(C)CCC3C(C)C)c3ccccc3[n+]2C)cc1 (configuration not stated)	none | PPC-1 tox 52.1
COc1ccc(S(=O)(=O)NC(=O)C2(C)CCN2C(=O)CC2CC2)cc1 (configuration not stated)	none (no result: FLuc act counter, PPC-1+TRAIL kill, FLuc inhib CS)
CCc1ccc(/C=N/NC(=O)c2ccccn2)cc1	TRAIL sens C8 82, PPC-1+TRAIL kill 72 (no result: FLuc act counter, FLuc inhib CS) | PPC-1 tox 71
CCOC(=O)/C(C#N)=C/C=C1/C=CC=CN1C	none (no result: FLuc act counter, FLuc inhib CS)
O=C(O)C1CCC2CCCC21 (configuration not stated)	none (no result: FLuc act counter, PPC-1+TRAIL kill, FLuc inhib CS)
CC(C)CC(=O)Nc1ccc(-c2cn3ccsc3n2)cc1	TRAIL sens C8 83, PPC-1+TRAIL kill 71, FLuc inhib CS 92 | PPC-1 tox 71
CC(OC(=O)CCOc1ccccc1)C(=O)Nc1ccc(Cl)cn1 (configuration not stated)	none (no result: FLuc act counter, PPC-1+TRAIL kill, FLuc inhib CS)
Cc1ccc(NC(=O)N2CCc3ccccc32)cc1C	TRAIL sens C8 66, PPC-1+TRAIL kill 55, FLuc inhib CS 86 | PPC-1 tox 59
Cc1cc(O)cc2c1C1CCC3(C)C(=O)CCC3C1C=C2 (configuration not stated)	none (no result: FLuc act counter, PPC-1+TRAIL kill, FLuc inhib CS)
COc1ccc(NC(=O)CCCC(=O)NCCc2ccc(OC)c(OC)c2)cc1	none (no result: FLuc act counter, PPC-1+TRAIL kill, FLuc inhib CS)
COc1ccc(-c2ccc(N3C(c4ccsc4)=Cc4ccc(F)cc4C3c3c[nH]c4ccccc34)cc2)cc1 (configuration not stated)	none (no result: FLuc act counter, PPC-1+TRAIL kill, FLuc inhib CS)
O=C(NCc1ccco1)c1cccc2c(-c3ccc(F)c(F)c3)coc12	none (no result: FLuc act counter, PPC-1+TRAIL kill, FLuc inhib CS)
Cc1ccc(C(=O)c2cc3c(cc2[N+](=O)[O-])OCCO3)cc1	none
Cc1cccc(NS(=O)(=O)c2ccc(C)c(C(=O)OCC(=O)Nc3cc(C)on3)c2)c1	none | PPC-1 tox inactive
CC1=C(C(=O)OC(C)C)C(c2cncc(-c3ccc(F)cc3)c2)C(C#N)=C(N)O1 (configuration not stated)	none
COC(=O)[C@]1(Cc2ccccc2)N[C@H](CN(C)C(=O)COc2ccccc2)[C@@H]2C(=O)N(Cc3ccccc3)C(=O)[C@@H]21	none (no result: FLuc act counter, PPC-1+TRAIL kill, FLuc inhib CS)
